# From the RNAGym collection of RNA variant scans (doi:10.1101/gad.245936.114)
# This sample holds only a part of the variants without activity.
# B1: tRNA (parent)
# chain: CUCUCGGUAGCCAAGUUGGUUUAAGGCGCAAGACUUUAAUUUAUCACUACGAAAUCUUGAGAUCGGGCGUUCGACUCGCCCCCGGGAGAUUUUUUCCUCGAGCAA
# Variants of: B1
# Assay: nonsense suppression (GFP-seq) (ratio to wild type); higher = more function; SUP4oc tRNA, yeast GFP reporter sort-seq
# Summary of the method: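 Sorted GFP/RFP bins of yeast were each Illumina-sequenced with a phred ≥30 cutoff; the cells held a genome-integrated ochre-suppressor tRNA variant from a library with ~3% random mutations, a galactose-driven GFP ochre reporter, and RFP. Culture was in raffinose/galactose medium containing 80 mg/L adenine. Nonsense suppression, termed GFPSEQ, is the median GFP/RFP of the bins weighted by each variant's estimated cell share per bin, relative to the unmutated parent tRNA, for variants reaching ≥100 reads and ≥30 cells.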
row,Variant,nonsense suppression
1,U22G U63A,0.939
2,A54C A60U,1.09
3,A60G C81U,0.0488
4,G10C U21A,≤ 0.026
5,C27U A31U,0.0324
6,G7U A9C U16C U57C,≤ 0.026
7,C27G C68G G84A,≤ 0.026
8,A74C C79U,0.037
9,U57C A87G,0.0399
10,A62U G84C,0.0347
11,C29U U35C U58G C64U G66C,≤ 0.026
12,U17G A30G,0.397
13,U22A A30G,0.677
14,A30U C77G,0.0332
15,G26C U57A G73A,≤ 0.026
16,G25U G61A G67U,≤ 0.026
17,A54C U63G,0.0506
18,A30U G84U,0.423
19,U58G U70C,≤ 0.026
20,C3U G6C A9U A13G A23G A60G G69C,≤ 0.026
21,A9G U63C,0.772

row,Variant,nonsense suppression
1,C75U G78A,0.9
2,C3A G15U G25A,≤ 0.026
3,G85U,1.12
4,U71C C77G G84A,≤ 0.026
5,G7U A54U U63C G88U,≤ 0.026
6,C1U U71G,≤ 0.026
7,U63C U76C,0.693
8,U2A G61A,0.0448
9,A9G U17A,0.92
10,A9U C12G U35G C72A,≤ 0.026
11,C11A G66C,≤ 0.026
12,U17A A54G G85U,≤ 0.026
13,C11G U20C G25U U63G C75A G78C,≤ 0.026
14,A24C U70A,≤ 0.026
15,C12U U76G,0.0906
16,C12U A33C C80G,≤ 0.026
17,C11A G26A U70A,≤ 0.026
18,G25U G61U C68U,≤ 0.026
19,C3U G85A,0.528
20,U17G A23C,≤ 0.026
21,G73A G88U,0.0757

row,Variant,nonsense suppression
1,C3U U21G G85C,0.417
2,G7U U58G C80G,≤ 0.026
3,G61A C68U,0.609
4,C3U C5U,0.158
5,A62C C64G,≤ 0.026
6,U16G G85U,1.06
7,A9U G61A C72A,≤ 0.026
8,A9C C68U,0.765
9,U22G G78C,0.0318
10,A9C C29U,0.751
11,U2C G28U,≤ 0.026
12,A30U A74U,0.0497
13,C11U G61C A87U,≤ 0.026
14,U4C G25A,0.162
15,U8A A24C C79G,≤ 0.026
16,C12U G25A,1.19
17,A9G C68U,0.153
18,U22G A30U,0.184
19,C12U C56G,≤ 0.026
20,A13U U21G,0.763
21,G85A G88C,≤ 0.026

row,Variant,nonsense suppression
1,A30G A89U,0.0271
2,G25U C56A G86U,≤ 0.026
3,G10U G32C,≤ 0.026
4,U4C A9G G15A A30U,0.0449
5,A33G G84U,0.222
6,U20A A74U,0.0745
7,A9G U76G C80G,≤ 0.026
8,G59C U63A G66A C68U C72A,≤ 0.026
9,U20C A60G,0.0437
10,A33C G61U G66U,≤ 0.026
11,G6C U35G,≤ 0.026
12,U57G C68G C75G,≤ 0.026
13,A24U A62G,0.0414
14,G18C C27G G67A G69C,1.05
15,C27U A54C,0.0314
16,G6A C81U,0.0651
17,C29A,0.113
18,U17A A23C U71C,≤ 0.026
19,C79G C82G,≤ 0.026
20,U22C U76C,1.02
21,U20A A24U,0.0696
